# Data taken from ChEMBL document CHEMBL4411287, “Discovery and optimization of a series of 3-substituted indazole derivatives as multi-target kinase inhibitors for the treatment of lung squamous cell carcinoma” (Eur J Med Chem, 2019).
# Experiments:
# [1] = test system: NCI-H1581; assay: Antitumor activity against human NCI-H1581 cells xenografted in nude mouse assessed as tumor growth inhibition at 10 mg/kg, po qd for 7 to 10 days relative to control; assay type: functional; settings: read-out: TGI
# Procedure, shortened: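 Female nude mice, 4-6 weeks old. NCI-H1581 cells (5×10^6 in 200 µL) injected s.c., grown to 700-800 mm³, then 1-mm³ fragments implanted s.c. by trocar. At 100-150 mm³ animals were randomized (vehicle n=12, treated n=6) and dosed orally once daily for 7 days. Tumours measured twice weekly, volume = length×width²/2. TGI calculated from change in tumour volume versus vehicle on the final day, with Student's t-test.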
# [2] = target: Tyrosine-protein kinase receptor UFO (Homo sapiens) (UniProt P30530); assay: Inhibition of AXL (unknown origin) at 10 nM relative to control
# [3] = target: Hepatocyte growth factor receptor (Homo sapiens) (UniProt P08581); assay: Inhibition of c-Met (unknown origin) at 100 nM relative to control
# Procedure, shortened: (§1)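 ELISA with purified recombinant kinase on plates precoated with poly(Glu,Tyr) 4:1 at 20 µg/mL. ATP 10 µM in HEPES pH 7.4 buffer with MgCl2, MnCl2, Na3VO4 and DTT. Run 60 min at 37 °C. Detected with anti-phosphotyrosine PY99, HRP secondary antibody and o-phenylenediamine, read at 490 nm. Inhibition % = [1 − A490/A490 control]×100. 1% DMSO as negative control.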
# [4] = target: Vascular endothelial growth factor receptor 2 (Homo sapiens) (UniProt P35968); assay: Inhibition of VEGFR2 (unknown origin) at 10 nM relative to control; procedure, shortened: as §1
# [5] = target: Proto-oncogene tyrosine-protein kinase Src (Homo sapiens) (UniProt P12931); assay: Inhibition of c-Src (unknown origin) at 1000 nM relative to control; procedure, shortened: as §1
# [6] = target: Angiopoietin-1 receptor (Homo sapiens) (UniProt Q02763); assay: Inhibition of Tie-2 (unknown origin) at 1000 nM relative to control; procedure, shortened: as §1
# [7] = target: Fibroblast growth factor receptor 2 (Homo sapiens) (UniProt P21802); assay: Inhibition of FGFR2 (unknown origin) at 100 nM relative to control
# Procedure, shortened: (§2)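 Purified recombinant kinase domains run in ELISA on precoated poly(Glu,Tyr) 4:1 (20 µg/mL) with 10 µM ATP in 50 mM HEPES pH 7.4, 50 mM MgCl2, 0.5 mM MnCl2, 0.2 mM Na3VO4, 1 mM DTT; 1% DMSO control; 60 min at 37 °C. Phosphotyrosine read by PY99 antibody, HRP anti-mouse IgG, OPD/H2O2 at 490 nm; inhibition = [1−A490/A490control]×100%; two separate experiments.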
# [8] = test system: KG-1; assay: Antiproliferative activity against FGFR1 fused human KG1 cells after 72 hrs by CCK8 assay; assay type: functional, cell-based; settings: KG-1, 72 h
# Procedure, shortened: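 Cells seeded at low density in growth medium and compounds added the next day. Incubated 72 h, then proliferation read by sulforhodamine B, MTT or CCK-8. IC50 obtained by four-parameter concentration-response curve fitting.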
# [9] = target: Vascular endothelial growth factor receptor 1 (Homo sapiens) (UniProt P17948); assay: Inhibition of VEGFR1 (unknown origin) at 10 nM relative to control; procedure, shortened: as §1
# [10] = target: Platelet-derived growth factor receptor alpha (Homo sapiens) (UniProt P16234); assay: Inhibition of PDGFR-alpha (unknown origin) at 10 nM relative to control; procedure, shortened: as §2
# [11] = target: Fibroblast growth factor receptor 2 (Homo sapiens) (UniProt P21802); assay: Inhibition of FGFR2 (unknown origin) at 1000 nM relative to control; procedure, shortened: as §2
# [12] = target: Ephrin type-A receptor 2 (Homo sapiens) (UniProt P29317); assay: Inhibition of EPH-A2 (unknown origin) at 10 nM relative to control; procedure, shortened: as §2
# [13] = target: ALK tyrosine kinase receptor (Homo sapiens) (UniProt Q9UM73); assay: Inhibition of ALK (unknown origin) at 1000 nM relative to control
# [14] = target: Focal adhesion kinase 1 (Homo sapiens) (UniProt Q05397); assay: Inhibition of FAK (unknown origin) at 10 nM relative to control; procedure, shortened: as §2
# [15] = target: Cyclin-dependent kinase 4 (Homo sapiens) (UniProt P11802); assay: Inhibition of CDK4 (unknown origin) at 10 nM relative to control
# [16] = target: Fibroblast growth factor receptor 3 (Homo sapiens) (UniProt P22607); assay: Inhibition of FGFR3 (unknown origin) at 1000 nM relative to control; procedure, shortened: as §2
# [17] = target: Cyclin-dependent kinase 1 (Homo sapiens) (UniProt P06493); assay: Inhibition of CDK1 (unknown origin) at 100 nM relative to control
# [18] = target: Receptor tyrosine-protein kinase erbB-4 (Homo sapiens) (UniProt Q15303); assay: Inhibition of ErbB4 (unknown origin) at 100 nM relative to control; procedure, shortened: as §2
# [19] = target: Fibroblast growth factor receptor 2 (Homo sapiens) (UniProt P21802); assay: Inhibition of FGFR2 (unknown origin) at 10 nM relative to control; procedure, shortened: as §2
# [20] = Permeability in human Caco2 cells at 5 uM after 120 mins by LC-MS/MS analysis relative to control; assay type: ADME, cell-based; settings: Caco-2, read-out: Fabs
# Procedure, shortened: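 Caco-2 (C2BBe1) monolayers grown confluent on collagen-coated transwell membranes. Buffer is HBSS with 10 mM HEPES at pH 7.4 and pH 6.8. Compound 5 µM added to the apical or basolateral side; duplicate samples taken at 120 min and analysed by LC-MS/MS. Results given as Papp A→B and B→A and efflux ratio B→A/A→B.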
# Sequence of Fibroblast growth factor receptor 2 (Homo sapiens) (P21802 22-821 limits assumed): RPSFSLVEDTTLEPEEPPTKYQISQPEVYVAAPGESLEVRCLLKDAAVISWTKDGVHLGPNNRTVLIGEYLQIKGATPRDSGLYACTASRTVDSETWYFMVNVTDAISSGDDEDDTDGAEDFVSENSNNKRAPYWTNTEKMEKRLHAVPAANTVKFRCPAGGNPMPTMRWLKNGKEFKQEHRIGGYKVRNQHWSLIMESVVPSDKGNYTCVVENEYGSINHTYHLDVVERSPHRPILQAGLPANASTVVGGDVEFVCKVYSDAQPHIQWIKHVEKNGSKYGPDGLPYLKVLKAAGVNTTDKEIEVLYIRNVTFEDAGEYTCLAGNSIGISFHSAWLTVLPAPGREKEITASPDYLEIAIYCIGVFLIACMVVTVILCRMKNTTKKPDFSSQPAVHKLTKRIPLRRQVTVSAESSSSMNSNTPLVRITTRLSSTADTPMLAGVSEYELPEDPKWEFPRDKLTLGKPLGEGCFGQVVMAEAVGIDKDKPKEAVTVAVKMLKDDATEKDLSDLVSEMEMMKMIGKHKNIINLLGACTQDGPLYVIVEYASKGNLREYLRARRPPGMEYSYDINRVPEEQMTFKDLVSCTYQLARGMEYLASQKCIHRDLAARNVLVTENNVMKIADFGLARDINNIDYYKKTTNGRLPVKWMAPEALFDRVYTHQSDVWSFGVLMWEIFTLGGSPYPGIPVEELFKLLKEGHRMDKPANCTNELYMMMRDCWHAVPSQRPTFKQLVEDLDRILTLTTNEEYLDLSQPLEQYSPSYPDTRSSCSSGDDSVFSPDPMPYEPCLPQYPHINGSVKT
# Sequence of Vascular endothelial growth factor receptor 2 (Homo sapiens) (P35968 whole entry): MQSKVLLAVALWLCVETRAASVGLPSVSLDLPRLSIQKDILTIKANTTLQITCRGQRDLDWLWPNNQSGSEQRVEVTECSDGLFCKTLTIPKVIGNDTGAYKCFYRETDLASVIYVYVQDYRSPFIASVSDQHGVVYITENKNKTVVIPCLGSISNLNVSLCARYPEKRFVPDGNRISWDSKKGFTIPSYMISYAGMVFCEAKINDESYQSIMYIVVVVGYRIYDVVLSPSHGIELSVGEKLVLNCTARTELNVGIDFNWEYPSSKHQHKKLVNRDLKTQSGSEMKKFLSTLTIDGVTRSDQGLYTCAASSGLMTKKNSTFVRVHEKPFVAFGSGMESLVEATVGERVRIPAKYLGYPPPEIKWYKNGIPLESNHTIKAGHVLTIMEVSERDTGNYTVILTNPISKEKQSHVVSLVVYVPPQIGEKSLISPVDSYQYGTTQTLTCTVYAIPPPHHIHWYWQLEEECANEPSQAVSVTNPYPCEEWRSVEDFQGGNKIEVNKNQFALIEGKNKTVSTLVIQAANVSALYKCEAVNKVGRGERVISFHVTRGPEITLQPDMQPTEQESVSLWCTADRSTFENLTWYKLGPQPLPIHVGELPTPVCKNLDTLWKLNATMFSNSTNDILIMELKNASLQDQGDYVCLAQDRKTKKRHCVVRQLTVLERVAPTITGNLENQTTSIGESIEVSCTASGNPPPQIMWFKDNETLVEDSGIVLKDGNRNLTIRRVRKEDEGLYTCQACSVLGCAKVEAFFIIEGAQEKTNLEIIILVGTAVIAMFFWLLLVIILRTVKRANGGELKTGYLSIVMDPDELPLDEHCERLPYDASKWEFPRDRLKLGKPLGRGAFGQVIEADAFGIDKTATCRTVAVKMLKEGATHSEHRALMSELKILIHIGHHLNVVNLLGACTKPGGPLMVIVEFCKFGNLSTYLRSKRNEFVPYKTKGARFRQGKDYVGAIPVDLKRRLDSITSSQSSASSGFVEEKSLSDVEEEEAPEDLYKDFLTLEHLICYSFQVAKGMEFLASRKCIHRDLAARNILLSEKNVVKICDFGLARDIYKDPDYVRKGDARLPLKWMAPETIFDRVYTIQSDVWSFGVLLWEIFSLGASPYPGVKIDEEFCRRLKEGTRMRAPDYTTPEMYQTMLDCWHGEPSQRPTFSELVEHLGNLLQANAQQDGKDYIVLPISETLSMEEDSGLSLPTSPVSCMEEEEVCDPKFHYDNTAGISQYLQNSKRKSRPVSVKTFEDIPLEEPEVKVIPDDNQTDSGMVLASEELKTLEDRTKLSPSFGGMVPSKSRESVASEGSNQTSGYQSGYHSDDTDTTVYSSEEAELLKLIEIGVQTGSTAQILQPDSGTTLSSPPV
# Sequence of Hepatocyte growth factor receptor (Homo sapiens) (P08581 whole entry): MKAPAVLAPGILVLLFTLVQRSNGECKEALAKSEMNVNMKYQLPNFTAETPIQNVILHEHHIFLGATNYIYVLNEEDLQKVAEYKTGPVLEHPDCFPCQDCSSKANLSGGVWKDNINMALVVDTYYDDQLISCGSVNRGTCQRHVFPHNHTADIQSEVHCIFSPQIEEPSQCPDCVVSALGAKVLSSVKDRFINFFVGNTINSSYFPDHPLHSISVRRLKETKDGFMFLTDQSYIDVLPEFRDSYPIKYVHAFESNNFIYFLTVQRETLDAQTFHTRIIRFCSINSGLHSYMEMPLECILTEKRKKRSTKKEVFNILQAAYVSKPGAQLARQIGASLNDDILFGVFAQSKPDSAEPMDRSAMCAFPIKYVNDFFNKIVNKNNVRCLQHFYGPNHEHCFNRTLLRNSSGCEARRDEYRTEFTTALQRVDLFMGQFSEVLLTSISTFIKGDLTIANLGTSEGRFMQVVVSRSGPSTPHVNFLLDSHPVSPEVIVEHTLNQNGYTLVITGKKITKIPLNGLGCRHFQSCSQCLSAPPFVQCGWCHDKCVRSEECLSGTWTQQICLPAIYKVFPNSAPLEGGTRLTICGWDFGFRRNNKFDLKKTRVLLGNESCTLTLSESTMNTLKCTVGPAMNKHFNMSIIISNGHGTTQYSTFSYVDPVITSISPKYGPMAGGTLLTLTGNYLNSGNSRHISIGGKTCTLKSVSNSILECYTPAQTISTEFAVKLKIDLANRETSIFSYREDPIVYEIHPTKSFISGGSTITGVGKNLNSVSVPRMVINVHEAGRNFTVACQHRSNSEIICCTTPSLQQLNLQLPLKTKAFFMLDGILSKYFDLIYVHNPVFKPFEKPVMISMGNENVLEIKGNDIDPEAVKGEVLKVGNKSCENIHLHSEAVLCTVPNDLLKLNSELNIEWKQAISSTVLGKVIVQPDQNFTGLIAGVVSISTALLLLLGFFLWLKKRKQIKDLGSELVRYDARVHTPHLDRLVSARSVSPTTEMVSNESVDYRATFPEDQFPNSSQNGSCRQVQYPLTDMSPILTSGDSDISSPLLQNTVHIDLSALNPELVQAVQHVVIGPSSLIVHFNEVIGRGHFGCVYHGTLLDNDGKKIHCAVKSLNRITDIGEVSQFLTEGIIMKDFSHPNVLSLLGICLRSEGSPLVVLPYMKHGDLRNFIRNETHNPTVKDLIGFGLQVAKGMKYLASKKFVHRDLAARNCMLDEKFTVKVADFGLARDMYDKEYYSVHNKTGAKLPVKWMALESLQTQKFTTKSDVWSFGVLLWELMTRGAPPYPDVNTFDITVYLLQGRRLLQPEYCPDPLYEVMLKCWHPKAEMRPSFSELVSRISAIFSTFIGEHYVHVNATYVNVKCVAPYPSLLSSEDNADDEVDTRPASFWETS
# Sequence of Ephrin type-A receptor 2 (Homo sapiens) (P29317 whole entry): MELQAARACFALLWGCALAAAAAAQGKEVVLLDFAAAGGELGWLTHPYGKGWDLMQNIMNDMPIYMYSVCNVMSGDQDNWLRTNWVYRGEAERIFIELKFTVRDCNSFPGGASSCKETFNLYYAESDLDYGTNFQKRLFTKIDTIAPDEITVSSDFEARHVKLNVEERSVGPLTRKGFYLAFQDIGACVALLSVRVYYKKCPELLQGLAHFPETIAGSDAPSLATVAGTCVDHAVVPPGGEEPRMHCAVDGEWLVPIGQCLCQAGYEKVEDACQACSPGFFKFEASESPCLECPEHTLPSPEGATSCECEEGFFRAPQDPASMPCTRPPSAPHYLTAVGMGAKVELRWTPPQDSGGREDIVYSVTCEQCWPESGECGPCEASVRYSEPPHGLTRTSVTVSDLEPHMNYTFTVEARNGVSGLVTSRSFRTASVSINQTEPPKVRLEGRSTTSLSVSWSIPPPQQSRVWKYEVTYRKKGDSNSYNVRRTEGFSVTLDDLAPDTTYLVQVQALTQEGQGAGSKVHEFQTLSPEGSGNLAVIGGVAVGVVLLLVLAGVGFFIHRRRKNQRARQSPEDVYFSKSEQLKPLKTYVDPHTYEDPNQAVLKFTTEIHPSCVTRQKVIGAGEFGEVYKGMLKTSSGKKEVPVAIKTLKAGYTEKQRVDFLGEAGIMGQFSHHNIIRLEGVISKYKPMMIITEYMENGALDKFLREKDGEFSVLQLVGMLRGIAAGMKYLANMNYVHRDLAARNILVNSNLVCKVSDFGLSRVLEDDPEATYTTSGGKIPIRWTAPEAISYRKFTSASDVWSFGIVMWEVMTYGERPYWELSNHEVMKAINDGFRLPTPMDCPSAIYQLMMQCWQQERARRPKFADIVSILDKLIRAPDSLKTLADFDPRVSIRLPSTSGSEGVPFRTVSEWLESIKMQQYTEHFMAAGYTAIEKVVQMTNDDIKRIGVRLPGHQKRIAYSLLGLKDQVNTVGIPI
# Sequence of Cyclin-dependent kinase 4 (Homo sapiens) (P11802 whole entry): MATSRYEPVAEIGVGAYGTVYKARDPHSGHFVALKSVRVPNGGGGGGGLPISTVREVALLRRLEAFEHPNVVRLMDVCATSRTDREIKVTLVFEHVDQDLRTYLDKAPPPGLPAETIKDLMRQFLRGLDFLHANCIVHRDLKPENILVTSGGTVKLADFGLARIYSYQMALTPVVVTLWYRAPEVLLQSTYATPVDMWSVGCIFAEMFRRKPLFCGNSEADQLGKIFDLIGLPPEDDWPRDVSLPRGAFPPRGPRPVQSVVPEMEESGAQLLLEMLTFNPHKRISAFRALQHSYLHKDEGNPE
smiles,measurement,setting,value
Cc1ccc(C(=O)Nc2cccc(C(F)(F)F)c2)cc1-c1ccc2c(-c3cnn(C4CC4)c3)n[nH]c2c1,inhibition in vivo at 10 mg/kg,[1],59.7%
same,inhibition,[2],42%
same,inhibition,[3],0.3%
same,inhibition,[4],90.1%
same,inhibition,[5],96.8%
same,inhibition,[6],83.6%
same,inhibition,[7],95%
same,IC50,[8],108 nM
same,inhibition,[9],25.8%
same,inhibition,[10],59.7%
same,inhibition,[11],100%
same,inhibition,[12],86.6%
same,inhibition,[13],93.5%
same,inhibition,[14],1.1%
same,inhibition,[15],4.4%
same,inhibition,[16],94.2%
same,inhibition,[17],1.4%
same,inhibition,[18],0%
same,inhibition,[19],67.8%
same,"Fa at 2 h, 5 µM",[20],48.6%
